Source: PMC11249109 (Drug Design, Development and Therapy, 2024)
Several values for one entry are separate records, joined by “and”; a condition that tells them apart may be missing. Equal values may be shown once. Read-outs that look alike come from different tables or passages of the source.

How the values were obtained:
[1] = low solubility but high permeability; cited from earlier work
[2] = Detection of panduratin A metabolites by QTOF LCMS in plasma, urine and feces; assay type: in vivo, Male Wistar rats; details: rats
Procedure, shortened: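 Male Wistar rats (fasted 12 h) received 4.5 mg/kg test compound i.v. via the lateral tail vein in 50% DMSO. Plasma came from tail-vein blood spun at 5000 g, 10 min, 4°C. Urine and feces were collected in metabolic cages at 0–24 and 24–72 h. Samples were methanol-precipitated and run on QTOF LC-MS with a C18 column at 35 °C and a 0.1% formic acid water/acetonitrile gradient.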

Nitric oxide = details: read-out: IC50, nitric oxide inhibition; cited from earlier work
prostaglandin E2 = details: read-out: IC50, prostaglandin E2 inhibition; cited from earlier work
SARS-CoV-2 = details: read-out: IC50, anti-SARS-CoV-2 activity; Vero E6 cells; cited from earlier work
[3] = Percentage recovery of unchanged panduratin A in urine and feces; assay type: in vivo, Male Wistar rats; details: rats
Procedure, shortened: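 Male Wistar rats (n=5/group, fasted 12 h) were dosed with 4.5 mg/kg i.v. (tail vein) or 45 mg/kg oral pure compound, both in 50% DMSO. Urine and feces were collected in metabolic cages at 0–24 and 24–72 h. Feces were bead-homogenised in methanol. Samples were precipitated with methanol containing glycyrrhizin as internal standard and quantified by negative-ESI triple-quadrupole LC-MS (calibration 0.98–1000 μg/L). Recovery is the amount excreted divided by the dose.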

HIV-1 protease = details: read-out: IC50, HIV-1 protease activity; cited from earlier work
[4] = rats
[5] = intravenous administration, 0–72 h
[6] = 45 mg/kg as panduratin A p.o., IC50 from ref 7

COc1cc(O)c(C(=O)[C@@H]2[C@H](CC=C(C)C)C(C)=CC[C@H]2c2ccccc2)c(O)c1 [Panduratin A]
BCS class [1]: BCS class II | glucuronidation form of panduratin A [2]: not detected | metabolites in plasma or urine (QTOF LCMS) ([2]; after i.v. 4.5 mg/kg): none of the metabolites of panduratin A were detected in plasma or urine | IC50 (Nitric oxide): 175 nM | IC50 (prostaglandin E2): 19.5 nM | IC50 (SARS-CoV-2): 810 nM | unchanged panduratin A excreted in urine [3, 5]: 2 % of the administered dose | unchanged panduratin A excreted via feces [3, 5]: 25 % of the administered dose | unchanged panduratin A excreted in urine ([3]; single oral administration, 0–72 h): ~1 % of the administered dose | unchanged panduratin A excreted in feces, over the experimental groups ([3]; summary over i.v. and oral groups): 20–30 % of the administered dose and 22–60 % of the administered dose | IC50 (HIV-1 protease): 18700 nM | plasma concentration after 72 h ([4]; 4.5 mg/kg i.v.): 500 ng/mL | Cmax of panduratin A relative to in vitro anti-SARS-CoV-2 IC50 [4, 6]: approximately 15 fold | minimum plasma concentration at 24 h relative to in vitro anti-SARS-CoV-2 IC50 [4, 6]: approximately 10 fold | plasma concentration after 72 h ([4]; 45 mg/kg as panduratin A single p.o.): 500 ng/mL
